C2C12 statin: suppressors of simvastatin-induced myotoxicity in C2C12 myotubes; ATP luminescence, 48 h; scaled: DMSO 0, geranylgeraniol control 100; rescue of ATP level, % at 7.49 µM; 330,000 tested, 0.78% active;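 active = mean ATP rescue above about 67%, or every replicate alone reaching that limit, limit read from the data, passing the limit was not always enough; inconclusive = no clear call, values can overlap the other calls; inactive = mean under the limit and some replicate under it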;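 also: myotubes were challenged with 10 µM simvastatin during compound exposure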
SIRT5 inh: blocks human SIRT5 desuccinylation of peptide. 330,000 tested, 1.1% active. Q9NXA8. Purified SirT5, succinyl-peptide AMC, trypsin-coupled fluorescence. AID 652115. inhibition, % at 15 µM; in the data active = inhibition above about 15%; inconclusive = no clear call, values can overlap the other calls
Target sequence (Q9NXA8 whole entry, looked up): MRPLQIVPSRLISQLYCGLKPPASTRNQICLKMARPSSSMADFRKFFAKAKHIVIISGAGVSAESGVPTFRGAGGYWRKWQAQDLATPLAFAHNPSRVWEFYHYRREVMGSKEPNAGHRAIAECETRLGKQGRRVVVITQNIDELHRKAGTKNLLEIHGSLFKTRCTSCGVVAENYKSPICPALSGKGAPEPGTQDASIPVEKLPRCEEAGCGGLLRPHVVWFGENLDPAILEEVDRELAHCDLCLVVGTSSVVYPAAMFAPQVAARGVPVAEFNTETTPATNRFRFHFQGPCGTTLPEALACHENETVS
Cneo AK release: causes C. neoformans cell lysis | adenylate kinase release luminescence, 4 h; normalised: neutral wells 0, clomiphene wells 100 | lysis activity, % at 15 µM | 360,000 tested, 0.2% active;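 active = mean lysis activity across replicates of at least 80%, whatever share of replicates individually reach that level; inactive = mean lysis activity below 80%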
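Signal: Adenylate kinase release luminescence | Assay system: Log-phase Cryptococcus neoformans yeast cells | Input: Cells at 5 × 10^6 per mL | Buffer or medium: Fresh YPD growth medium | Compound: Single dose | Schedule: Static 4 h at 37 °C with compound, 1 h detection | Controls: Clomiphene | Read-out: Luminescence rise reflecting yeast cell lysis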
S100A4 inh HTS: inhibitors of human S100A4 binding to myosin IIA peptide; P26447; S100A4/TAMRA-MyoIIA peptide fluorescence polarization; inhibition, % at 10.7 µM; 360,000 tested, 0.14% active;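 active = mean inhibition of at least 70% across replicates, with every replicate also reaching that level; inconclusive = mean inhibition reaches 70% but some replicates fall short; inactive = mean inhibition below 70%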
Target sequence (P26447 whole entry, looked up): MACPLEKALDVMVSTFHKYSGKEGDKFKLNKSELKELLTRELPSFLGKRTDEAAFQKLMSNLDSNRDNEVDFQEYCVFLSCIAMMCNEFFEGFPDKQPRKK
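Test system – S100A4 monomer (human) · Compound – single-point compound testing · Schedule – 5 min incubation before reading · Probe or stimulus – TAMRA-labelled myosin IIA heavy-chain peptide probe, 5 nM · Benchmarks – neutral control DMSO, positive control TFP · Medium – Calcium-containing HEPES buffer, pH 7.2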
rRNA inh HTS: selective bacterial rRNA inhibition in E. coli; 350,000 tested, 1.6% active; E. coli WT GFP vs humanized-ribosome RFP mutants, fluorescence, 24 h; hits give low values; DMSO median 0, no signal -100; GFP signal change (wild-type ribosome), % (concentration not given with the values); AID 720706;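 active = significant combined selectivity score with lowered wild-type GFP, culture density cut under 30%, mutant RFP and density less affected; inactive = any of these conditions unmet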
PGC1a acetyl inh: lowers PGC1a acetylation signal in U2OS cells; AlphaScreen anti-acetyl-lysine; with virally co-expressed GCN5 acetyltransferase; inhibition, % at 15.6 µM; 350,000 tested, 0.17% active;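 active = every replicate shows inhibition of at least 40%; inconclusive = mean inhibition at least 40% but some replicate below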;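 also: 0% = neutral control wells and 100% = positive control wells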
* marks the source's active call; other numbers are inactive results; u = inconclusive; x = no result given. Hits are enriched below; roughly 3% of the tested compounds scored in any of these assays.

SMILES | C2C12 statin | SIRT5 inh | Cneo AK release | S100A4 inh HTS | rRNA inh HTS | PGC1a acetyl inh
CNC(=O)C[C@H]1CC[C@@H]2[C@H](COC[C@@H](O)CN2Cc2ccncc2)O1 | -15 | 1 | 9 | -35 | 5 | -2
N/C(=N/OC(=O)c1ccccc1Cl)c1nonc1N | x | -1 | x | -1 | -23* | -14
C[C@@H]1CN([C@@H](C)CO)C(=O)c2cccc(NC(=O)c3ccncc3)c2O[C@@H]1CN(C)S(=O)(=O)c1ccc(Cl)cc1 | 73* | 0 | 4 | -8 | -18 | -1
COC(=O)c1ccc(NC(=S)NN2CCCCC2c2cccnc2)cc1 (stereo not drawn) | -4 | -5 | -3 | -1 | -27* | 6
CCn1ncc(Br)c1C(=O)Nc1cc(C(=O)OC)ccc1C(=O)OC | 123* | x | x | x | x | -6
O=C(CCC(=O)c1cccs1)OCC(=O)c1ccc(F)cc1 | -2 | -1 | 0 | -3 | 6 | 1
COc1ccc(S(=O)(=O)N(C)C[C@@H]2Oc3ccc(NC(=O)Nc4ccc(F)cc4)cc3C(=O)N([C@@H](C)CO)C[C@H]2C)cc1 | -52 | 7 | 3 | -7 | -6 | -7
O=C1C(Cl)=C(Nc2ccccc2)C(=O)c2ccccc21 | x | x | 0 | -1 | 8 | x
Cc1cc(C)c(NC(=O)c2ccc(S(=O)(=O)N(C)C)cc2)c(C)n1 | 23 | -4 | 16 | -4 | 19 | 50*
Nc1ccc2nc(-c3cccc(-c4nc5ccc(N)cc5[nH]4)c3)[nH]c2c1 | x | 17* | x | -6 | 16 | x
COC(=O)C[C@H]1CC[C@@H]2[C@H](COC[C@@H](O)CN2C(=O)Nc2cccc(F)c2)O1 | -10 | 3 | 49 | -9 | -3 | -7
C[C@H](CO)N1C[C@H](C)[C@@H](CN(C)C(=O)CCCN(C)C)OCCCC[C@H](C)Oc2ccc(N(C)C)cc2C1=O | 5 | -5 | -6 | -18 | 0 | 19
C[C@H](CO)N1C[C@H](C)[C@H](CN(C)C(=O)Cc2ccccc2)OCCCC[C@H](C)Oc2ccc(NC(=O)Nc3ccc(C(F)(F)F)cc3)cc2C1=O | 97* | 0 | -3 | -41 | 1 | x
O=C(C[C@H]1C[C@@H]2c3cc(NC(=O)NC4CCCC4)ccc3O[C@@H]2[C@H](CO)O1)NCc1ccc(Cl)cc1 | 0 | 3 | 55 | 0 | -2 | 8
COc1cnc(-c2ccccc2)c(-c2ccccc2)n1 | -2 | -1 | -5 | -1 | -32* | -7
Cc1noc(C)c1NC(=O)N[C@@H]1CC[C@H](CCNC(=O)C2CCOCC2)O[C@@H]1CO | 1 | -53 | 32 | 98* | 2 | 15
COc1ccc(NC(=S)NCC2CCCO2)c(OC)c1 (stereo not drawn) | 91* | x | 2 | x | x | 0
Cc1ccc(NC(=O)C2CCCN(S(=O)(=O)c3c(C)noc3/C=C/N(C)C)C2)c(C)c1 (stereo not drawn) | 4 | -2 | 0 | -3 | 13 | 7
COc1ccc(-c2ccc3c(c2)[C@@H]2[C@@H](CCN2C(=O)c2ccc4c(c2)OCO4)[C@@H](CO)N3C)cc1 | 22 | 6 | -5 | -1 | -1 | -4
COc1ccccc1/C=C1\SC(=S)N(C(C(=O)O)c2ccccc2)C1=O (stereo not drawn) | x | 2 | x | -6 | -37* | 6
C[C@@H]1CN([C@@H](C)CO)C(=O)c2cc(NC(=O)Nc3cccc4ccccc34)ccc2O[C@H]1CN(C)Cc1ccc(-c2ccccc2)cc1 | 8 | -1 | 49 | -1 | 2 | 0
C[C@@H]1CN([C@H](C)CO)C(=O)c2cc(N(C)C)ccc2O[C@H]1CN(C)Cc1ccc(C(=O)Nc2ccccc2N)cc1 | 33 | x | -2 | 7 | -2 | 3
CO[C@@H]1CN(C)C(=O)c2cc(NC(=O)C3CCC3)ccc2OC[C@@H](C)N(C(=O)c2ccccc2)C[C@H]1C | 7 | x | 0 | -11 | -3 | x
CSc1ccccc1OCc1cc(C(=O)N[C@H]2CCCCNC2=O)no1 | 3 | 2 | 0 | -12 | -19* | x
O=C(Nc1ccccc1C(=O)O)/C(=C/c1ccc(Cl)cc1Cl)NC(=O)c1ccco1 | -1 | 1 | 2 | 1 | -32* | -1
SMILES | C2C12 statin | SIRT5 inh | Cneo AK release | S100A4 inh HTS | rRNA inh HTS | PGC1a acetyl inh
Clc1ccccc1OCCNc1nc(NCC2CC2)nc2ccsc12 | -26 | 23* | 0 | -13 | -51 | 8
C[C@H](CO)N1C[C@H](C)[C@@H](CN(C)C(=O)c2ccccc2)OCCCC[C@H](C)Oc2ccc(NS(=O)(=O)c3ccc(F)cc3)cc2C1=O | x | 4 | -2 | -4 | -3 | -3
Cc1ccc(Oc2c(CO)c(-c3ccccc3)nn2C)cc1 | x | -1 | x | -2 | -24* | -3
COC(=O)c1ccc(COc2ccc(/C=N/NC(N)=S)cc2)o1 | x | -2 | -1 | -5 | -29* | 2
O=C(C=C=Nc1ccccc1)C(=O)N=C=Cc1ccccc1 | 26 | -6 | -2 | -1 | -31* | -27
O=C(NCCS(=O)(=O)NC1CCCC1)c1ccccc1 | 24 | 17* | -1 | -2 | 6 | -8
COc1cccc(N2C(=O)C3C(C2=O)C3(c2ccccc2)c2ccccc2)c1 (stereo not drawn) | -2 | -4 | 1 | -4 | -33* | x
CN1CCN(CC#CCn2c3ccccc3c3ccccc32)CC1 | -31 | -6 | 2 | 1 | -34* | -14
CNc1nc(NCCOc2ccccc2Cl)c2sccc2n1 | 2 | 2 | 0 | 0 | -64 | 10
CCCCCCNC(=O)O[C@@]12CN(S(=O)(=O)c3ccc(C)cc3)C[C@]1(O)Cn1c(=O)n(CCCCCC)c(=O)n1C2 | -3 | 14 | 2 | 0 | -7 | 69*
O=C(CSc1ncc(-c2ccccc2)[nH]1)Nc1cccc(O)c1 | 9 | 2 | -2 | -4 | -26 | -8
Cc1nn(CC(=O)NCCc2ccccc2)c(=O)c2ccccc12 | 137* | x | -2 | x | x | -2
C[C@H]1CN([C@@H](C)CO)C(=O)c2cc(NC(=O)Nc3cccc4ccccc34)ccc2O[C@H]1CN(C)Cc1ccc(C(=O)Nc2ccccc2N)cc1 | 202* | 2 | 2 | 6 | -9 | -3
COc1ccc(NC(=O)N(C)C[C@H]2OCCCC[C@@H](C)Oc3ccc(N(C)C)cc3C(=O)N([C@@H](C)CO)C[C@@H]2C)cc1 | -7 | -1 | 1 | -5 | -1 | 2
COc1cccc(C2C(C#N)=C(N)Oc3cc(C)n(Cc4ccco4)c(=O)c32)c1 (stereo not drawn) | 142* | x | 7 | x | x | -4
Cc1c(C(=O)OC/C(O)=C(\C#N)c2nc3ccccc3[nH]2)oc2ccccc12 | x | -4 | 0 | -9 | 10 | 6
CCOC(=O)c1c(-c2ccc(-c3ccccc3)cc2)csc1NC(=O)CNCCN(C)C | -7 | -7 | 85* | -10 | -59 | -34

Compound activity deposited in PubChem BioAssay by Broad Institute.
